We go through 8 compounds from ChEMBL document CHEMBL1144441, “Identification of a novel cardenolide (2''-oxovoruscharin) from Calotropis procera and the hemisynthesis of novel derivatives displaying potent in vitro antitumor activities and high in vivo tolerance: structure-activity relationship analyses” (J Med Chem, 2005).

For experiment [1], the system named is Mus musculus. Kind of experiment: Maximum tolerated dose after intraperitoneal administration in mouse (period of 28 days); not determined. It is filed as functional. In outline:
(§1)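 Healthy, non-tumour-bearing B6D2F1 mice given one acute intraperitoneal dose, three mice per dose group, doses 5, 10, 20, 40, 80, 120 and 160 mg/kg. Survival and body weight followed for 28 days after injection. MTD is the highest single dose causing no deaths over the period.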

In experiment [2] the test system is LoVo. Kind of experiment: Concentration required for 50% growth inhibition of human LoVo cancer cell lines after 3 days of culture. It is filed as functional, cell-based. The settings on record: 72 h. In outline: (§2)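 MTT overall-growth assay on the five lines. Cells were plated for 24 h at 10 000–40 000 cells/mL, depending on cell type. Nine concentrations from 10^-9 to 10^-5 M in semilog steps were applied for 72 h. Formazan was read at 570 nm against a 630 nm reference, in sextuplicate. IC50 = concentration reducing overall growth by 50% versus untreated control.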

Experiment [3] can be described thus: Concentration required for 50% growth inhibition of human Hs 683 cancer cell lines after 3 days of culture. The settings on record: 72 h. It is filed as functional, cell-based. The procedure, abridged:
as §2

For experiment [4], the system named is U373 MG. Put plainly: Concentration required for 50% growth inhibition of human U373 cancer cell lines after 3 days of culture. The settings on record: 72 h. It is filed as functional, cell-based, U-373MG ATCC. The procedure, abridged:
as §2

In experiment [5] the test system is HCT-15. Put plainly: Concentration required for 50% growth inhibition of human HCT-15 cancer cell lines after 3 days of culture. It is filed as functional, cell-based. Conditions: HCT-15, 72 h. The procedure, abridged:
as §2

The test system of experiment [6] is A549. Kind of experiment: Concentration required for 50% growth inhibition of human A549 cancer cell lines after 3 days of culture. In kind it is functional, cell-based. Conditions: A549, 72 h. The procedure, abridged:
as §2

Experiment [7] concerns the target Sodium/potassium-transporting ATPase subunit alpha-1 (Sus scrofa, UniProt P05024). Put plainly: In vitro inhibitory activity against porcine Na+/K+-ATPase. The procedure, abridged:
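Porcine cerebral cortex Na+/K+-ATPase (3 × 10-3 units), preincubated 30 min at 37 °C in 30 mM Tris-HCl pH 7.4, 5 mM MgCl2 with inhibitor (1 to 50 000 nM). ADP formation coupled via pyruvate kinase/lactate dehydrogenase, excess phosphoenolpyruvate, to NADH oxidation.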

The subject of experiment [8] is Mus musculus. Kind of experiment: Maximum tolerated dose after intraperitoneal administration in mouse (period of 28 days). In kind it is functional. The procedure, abridged:
as §1

Molecules are shown by their SMILES.

The term MTD denotes the largest dose that counted as tolerated. Low values mean poorer tolerability, high ones better tolerability. A word on the IC50: it is the concentration at which inhibition is half-maximal. Low readings indicate greater potency in that assay, high ones weaker potency in that assay.

With `CC(=O)CCC(=O)OC[C@]12C[C@H]3OC4(O)[C@@H](O[C@H](C)C[C@@]45NC(=O)CS5)O[C@@H]3C[C@@H]1CC[C@@H]1[C@@H]2CC[C@]2(C)[C@@H](C3=CC(=O)OC3)CC[C@]12CO` (stereo not given in full), the MTD in experiment [1] amounted to 20 mg/kg. Also, the IC50 worked out at 3 µM in experiment [2]; 0.758 µM in experiment [3]; 3.23 µM in experiment [4]; 3.24 µM in experiment [5]; 0.463 µM in experiment [6].

As for `CC(=O)OC[C@]12C[C@H]3OC4(O)[C@@H](O[C@H](C)C[C@@]45N=C(N)CS5)O[C@@H]3C[C@@H]1CC[C@@H]1[C@@H]2CC[C@]2(C)[C@@H](C3=CC(=O)OC3)CC[C@]12CO` (stereo not given in full), the concentration for half-maximal inhibition (IC50) in experiment [2] was 3.54 µM; in experiment [3], > 1.28 µM; in experiment [4], > 4.15 µM; in experiment [5] it was 4.13 µM; in experiment [6], 3.71 µM; in experiment [7], 12.1 µM. Also, the MTD in experiment [8] was >40 mg/kg.

`C[C@@H]1C[C@@]2(N=C(N)CS2)C2(O[Si](C)(C)C)O[C@@H]3C[C@@]4(CO[Si](C)(C)C)[C@@H](CC[C@@H]5[C@@H]4CC[C@]4(C)[C@@H](C6=CC(=O)OC6)CC[C@]54CO[Si](C)(C)C)C[C@H]3O[C@@H]2O1` (stereo not given in full): the IC50 is > 10 µM in experiment [2]; > 10 µM in experiment [3]; > 10 µM in experiment [4]; > 10 µM in experiment [5]; > 10 µM in experiment [6]; > 50 µM in experiment [7]. In addition, the MTD in experiment [8] was >160 mg/kg.

With `C[C@@H]1C[C@@]2(N=C(N)CS2)C2(O)O[C@@H]3C[C@@]4(COC(=O)c5ccccc5)[C@@H](CC[C@@H]5[C@@H]4CC[C@]4(C)[C@@H](C6=CC(=O)OC6)CC[C@]54CO)C[C@H]3O[C@@H]2O1` (stereo not given in full), the IC50 in experiment [2] is > 10 µM; in experiment [3] it was > 10 µM; in experiment [4] it was > 10 µM; in experiment [5], > 10 µM; in experiment [6] it was > 10 µM; in experiment [7], > 50 µM. Besides, the MTD in experiment [8] was >40 mg/kg.

With `C[C@@H]1C[C@@]2(N=C(N)CS2)C2(O[Si](C)(C)C)O[C@@H]3C[C@@]4(CO[Si](C)(C)C)[C@@H](CC[C@@H]5[C@@H]4CC[C@]4(C)[C@@H](C6=CC(=O)OC6)CC[C@]54CO)C[C@H]3O[C@@H]2O1` (stereo not given in full), the IC50 in experiment [2] came to 3.85 µM; in experiment [3], 1.11 µM; in experiment [4], 4.62 µM; in experiment [5], 3.66 µM; in experiment [6], 2.58 µM; in experiment [7], 4.08 µM. Besides, the MTD in experiment [8] was >160 mg/kg.

As for `C[C@@H]1C[C@@]2(N=C(N)CS2)C2(O[Si](C)(C)C)O[C@@H]3C[C@@]4(CO)[C@@H](CC[C@@H]5[C@@H]4CC[C@]4(C)[C@@H](C6=CC(=O)OC6)CC[C@]54CO[Si](C)(C)C)C[C@H]3O[C@@H]2O1` (stereo not given in full), the IC50 in experiment [2] was found to be 0.34 µM; in experiment [3], 0.346 µM; in experiment [4], 0.925 µM; in experiment [5], 0.454 µM; in experiment [6], 0.126 µM; in experiment [7], 1.89 µM. The MTD in experiment [8] is >160 mg/kg.

`CC(=O)OC[C@]12C[C@H]3OC4(O[Si](C)(C)C)[C@@H](O[C@H](C)C[C@@]45N=C(N)CS5)O[C@@H]3C[C@@H]1CC[C@@H]1[C@@H]2CC[C@]2(C)[C@@H](C3=CC(=O)OC3)CC[C@]12CO[Si](C)(C)C` (stereo not given in full): the IC50 was 9.57 µM in experiment [2]; 7.92 µM in experiment [3]; > 10 µM in experiment [4]; > 10 µM in experiment [5]; > 10 µM in experiment [6]; > 50 µM in experiment [7]. Further, the MTD in experiment [8] was >160 mg/kg.

`C[C@@H]1C[C@@]2(N=C(N)CS2)C2(O[Si](C)(C)C)O[C@@H]3C[C@@]4(C=O)[C@@H](CC[C@@H]5[C@@H]4CC[C@]4(C)[C@@H](C6=CC(=O)OC6)CC[C@]54CO[Si](C)(C)C)C[C@H]3O[C@@H]2O1` (stereo not given in full): the IC50 in experiment [2] is > 10 µM; in experiment [3] it was 8.6 µM; in experiment [4], > 10 µM; in experiment [5], > 10 µM; in experiment [6] it was 7.54 µM; in experiment [7], 50 µM. In experiment [8], the MTD was >160 mg/kg.
